From ChEMBL document CHEMBL3227991, “5-Iminodaunorubicin. Reduced cardiotoxic properties in an antitumor anthracycline” (J Med Chem, 1979)

What was measured:
[1] = test system: P388; experiment: Antitumor activity against mouse P388 cells allografted in mouse assessed as increase in survival time at 6.25 mg/kg administered as qd for 1 to 9 days relative to control; format: functional
Procedure, shortened: (§1)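 Transplanted P388 leukemia or B16 melanoma in mice, dosed on a schedule of nine daily doses (qd 1-9). Efficacy was the increase in survival time of treated versus control animals (% T/C), from single tests.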

[2] = test system: B16; experiment: Antitumor activity against mouse B16 cells allografted in mouse assessed as increase in survival time at 6.25 mg/kg administered as qd for 1 to 9 days relative to control; format: functional; procedure, shortened: as §1
[3] = test system: P388; experiment: Antitumor activity against mouse P388 cells allografted in mouse assessed as increase in survival time at 24 mg/kg, ip administered as single dose on day 5, 9 and 13 relative to control; format: functional; conditions: route intraperitoneal
Procedure, shortened: (§2)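 Mice received ip P388 leukemia cells on day 0. Disease was left to progress and ip dosing was delayed to days 5, 9 and 13. Survival time of treated relative to control mice was expressed as % T/C, with ≥125 defined as active. Values are means of repeated tests (27 for reference agents, duplicate for others).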

[4] = test system: P388; experiment: Antitumor activity against mouse P388 cells allografted in mouse assessed as increase in survival time at 3 mg/kg, ip administered as single dose on day 5, 9 and 13 relative to control; format: functional; conditions: route intraperitoneal; procedure, shortened: as §2
[5] = test system: Salmonella typhimurium; experiment: Genotoxicity in Salmonella typhimurium TA98 assessed as number of revertants by Ames test; format: toxicity, organism-based; conditions: salmonella enterica subsp. enterica serovar typhimurium
Procedure, shortened: (§3)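 Ames reversion in S. typhimurium TA98, run with and without microsomal activation; doses up to a maximum of 32 μg/plate; four determinations; mutagenicity given as revertants/nmol.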

[6] = test system: P388; experiment: Antitumor activity against mouse P388 cells allografted in mouse assessed as increase in survival time at 6 mg/kg, ip administered as single dose on day 5, 9 and 13 relative to control; format: functional; conditions: route intraperitoneal; procedure, shortened: as §2
[7] = test system: L1210; experiment: Inhibition of RNA synthesis in mouse L1210 cells; format: functional; conditions: read-out: ED50 (the source's name)
[8] = test system: Salmonella typhimurium; experiment: Genotoxicity in Salmonella typhimurium TA100 by Ames test; format: toxicity, organism-based; conditions: salmonella enterica subsp. enterica serovar typhimurium
[9] = test system: P388; experiment: Antitumor activity against mouse P388 cells allografted in mouse assessed as increase in survival time at 4 mg/kg, ip administered as qd for 1 to 9 days relative to control; format: functional; conditions: route intraperitoneal
[10] = test system: Salmonella typhimurium; experiment: Genotoxicity in Salmonella typhimurium TA98 assessed as number of revertants by Ames test in presence of microsomal activation; format: toxicity, organism-based; conditions: salmonella enterica subsp. enterica serovar typhimurium; procedure, shortened: as §3
[11] = test system: B16; experiment: Antitumor activity against mouse B16 cells allografted in mouse assessed as increase in survival time at 2 mg/kg, ip administered as qd for 1 to 9 days relative to control; format: functional; conditions: route intraperitoneal
Procedure, shortened: (§4)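 B16 melanoma in mice. Treatment was given as nine daily doses, as a single dose on day 1, or as a single dose delayed to day 5. Activity was taken as the increase in survival time of treated versus control animals (% T/C).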

[12] = test system: Salmonella typhimurium; experiment: Genotoxicity in Salmonella typhimurium TA98 assessed as number of revertants by Ames test in absence of microsomal activation; format: toxicity, organism-based; conditions: salmonella enterica subsp. enterica serovar typhimurium; procedure, shortened: as §3
[13] = test system: Calf thymus DNA; experiment: Binding affinity to calf thymus DNA assessed as change in melting temperature; format: nucleic-acid assay; conditions: Bos taurus
Procedure, shortened: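 Thermal denaturation of isolated helical DNA in 0.010 M phosphate buffer, pH 7.0, with 10⁻⁵ M EDTA and 5% Me₂SO to solubilize compounds; read-out is the increase in melting temperature (ΔTm, °C).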

[14] = species on record: Rattus norvegicus; experiment: Cardiotoxicity in rat assessed as minimum cumulative drug dose causing electrocardiographic changes; format: toxicity, organism-based; conditions: in vivo
Procedure, shortened: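 Zbinden cardiotoxicity test in rats; endpoint is the minimum cumulative dose producing significant electrocardiographic changes, expressed in mg/kg.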

[15] = test system: L1210; experiment: Inhibition of DNA synthesis in mouse L1210 cells; format: functional; conditions: read-out: ED50 (the source's name)
[16] = test system: B16; experiment: Antitumor activity against mouse B16 cells allografted in mouse assessed as increase in survival time at 6.25 mg/kg, ip administered as single dose on day 1 relative to control; format: functional; conditions: route intraperitoneal; procedure, shortened: as §4
[17] = test system: B16; experiment: Antitumor activity against mouse B16 cells allografted in mouse assessed as increase in survival time at 12.5 mg/kg, ip administered as single dose on day 5 relative to control; format: functional; conditions: route intraperitoneal; procedure, shortened: as §4
[18] = test system: P388; experiment: Antitumor activity against mouse P388 cells allografted in mouse assessed as increase in survival time at 0.5 mg/kg, ip administered as qd for 1 to 9 days relative to control; format: functional; conditions: route intraperitoneal
[19] = test system: P388; experiment: Antitumor activity against mouse P388 cells allografted in mouse assessed as increase in survival time at 12 mg/kg, ip administered as single dose on day 5, 9 and 13 relative to control; format: functional; conditions: route intraperitoneal; procedure, shortened: as §2
[20] = test system: P388; experiment: Antitumor activity against mouse P388 cells allografted in mouse assessed as increase in survival time at 2 mg/kg, ip administered as qd for 1 to 9 days relative to control; format: functional; conditions: route intraperitoneal
[21] = test system: P388; experiment: Antitumor activity against mouse P388 cells allografted in mouse assessed as increase in survival time at 1.5 mg/kg, ip administered as single dose on day 5, 9 and 13 relative to control; format: functional; conditions: route intraperitoneal; procedure, shortened: as §2
[22] = test system: Salmonella typhimurium; experiment: Genotoxicity in Salmonella typhimurium TA98 at 32 ug/plate by Ames test; format: toxicity, organism-based; conditions: salmonella enterica subsp. enterica serovar typhimurium; procedure, shortened: as §3
[23] = test system: P388; experiment: Antitumor activity against mouse P388 cells allografted in mouse assessed as increase in survival time at 1 mg/kg, ip administered as qd for 1 to 9 days relative to control; format: functional; conditions: route intraperitoneal
[24] = test system: P388; experiment: Antitumor activity against mouse P388 cells allografted in mouse assessed as increase in survival time at 8 mg/kg, ip administered as single dose on day 5, 9 and 13 relative to control; format: functional; conditions: route intraperitoneal; procedure, shortened: as §2
[25] = test system: Salmonella typhimurium; experiment: Genotoxicity in Salmonella typhimurium TA100 assessed as number of revertants by Ames test; format: toxicity, organism-based; conditions: salmonella enterica subsp. enterica serovar typhimurium
[26] = test system: P388; experiment: Antitumor activity against mouse P388 cells allografted in mouse assessed as increase in survival time at 1.56 mg/kg, ip administered as qd for 1 to 9 days relative to control; format: functional; conditions: route intraperitoneal
[27] = test system: Salmonella typhimurium; experiment: Genotoxicity in Salmonella typhimurium TA98 at >8 ug/plate by Ames test; format: toxicity, organism-based; conditions: salmonella enterica subsp. enterica serovar typhimurium
[28] = test system: P388; experiment: Antitumor activity against mouse P388 cells allografted in mouse assessed as increase in survival time at 0.39 mg/kg, ip administered as qd for 1 to 9 days relative to control; format: functional; conditions: route intraperitoneal
[29] = test system: Salmonella typhimurium; experiment: Genotoxicity in Salmonella typhimurium 908 assessed as number of revertants by Ames test; format: toxicity, organism-based; conditions: salmonella enterica subsp. enterica serovar typhimurium
[30] = test system: P388; experiment: Antitumor activity against mouse P388 cells allografted in mouse assessed as increase in survival time at 16 mg/kg, ip administered as single dose on day 5, 9 and 13 relative to control; format: functional; conditions: route intraperitoneal; procedure, shortened: as §2
[31] = test system: P388; experiment: Antitumor activity against mouse P388 cells allografted in mouse assessed as increase in survival time at 0.2 mg/kg, ip administered as qd for 1 to 9 days relative to control; format: functional; conditions: route intraperitoneal
[32] = test system: P388; experiment: Antitumor activity against mouse P388 cells allografted in mouse assessed as increase in survival time at 2 mg/kg, ip administered as single dose on day 5, 9 and 13 relative to control; format: functional; conditions: route intraperitoneal; procedure, shortened: as §2
[33] = test system: P388; experiment: Antitumor activity against mouse P388 cells allografted in mouse assessed as increase in survival time at 4 mg/kg, ip administered as single dose for every 4 days up to 13 days relative to control; format: functional; conditions: route intraperitoneal; procedure, shortened: as §2
[34] = test system: P388; experiment: Antitumor activity against mouse P388 cells allografted in mouse assessed as increase in survival time at 0.78 mg/kg, ip administered as qd for 1 to 9 days relative to control; format: functional; conditions: route intraperitoneal
[35] = test system: Salmonella typhimurium; experiment: Genotoxicity in Salmonella typhimurium 8907 assessed as number of revertants by Ames test in presence of S9 fraction; format: toxicity, organism-based; conditions: salmonella enterica subsp. enterica serovar typhimurium

| Compound | Activity [5] | EC50 [7] | ΔTm [13] | MTC [14] | EC50 [15] | T/C [24] | T/C [26] | T/C [28] | T/C [30] | T/C [31] | T/C [32] | T/C [33] | T/C [34] | further results |
| --- | --- | --- | --- | --- | --- | --- | --- | --- | --- | --- | --- | --- | --- | --- |
| COc1cccc2c1C(=O)c1c(O)c3c(c(O)c1C2=O)C[C@@](O)(C(N)=O)C[C@@H]3O[C@H]1C[C@H](N)[C@H](O)[C@H](C)O1.Cl |  |  |  |  |  |  |  |  |  |  |  |  |  | T/C [1]: 151%; T/C [2]: 161% |
| COc1cccc2c1C(=N)c1c(O)c3c(c(O)c1C2=O)C[C@@](O)(C(C)=O)C[C@@H]3O[C@H]1C[C@H](N)[C@H](O)[C@H](C)O1.Cl | 1 revertants/nmol | 1.3 µM | 6.25 °C | 64 mg/kg | 1.6 µM |  |  |  |  |  |  |  |  | T/C [3]: 126%; T/C [4]: 130%; T/C [6]: 124%; Activity [8]: Non-toxic; T/C [9]: 153%; Activity [10]: 0 nmol; T/C [11]: 222%; Activity [12]: 0 nmol; T/C [16]: 173%; T/C [17]: 122%; T/C [18]: 145%; T/C [19]: 116%; T/C [20]: 170%; T/C [21]: 126%; Activity [22]: Non-toxic; T/C [23]: 164% |
| COc1cccc2c1C(=O)c1c(O)c3c(c(O)c1C2=O)C[C@@](O)(C(C)=O)C[C@@H]3O[C@H]1C[C@H](N)[C@H](O)[C@H](C)O1.Cl [DAUNORUBICIN HYDROCHLORIDE] | 100 revertants/nmol | 0.3 µM |  | 14 mg/kg | 1 µM | 132% | 148% | 153% | 126% | 144% | 126% | 128% | 160% | Activity [25]: 0.5 revertants/nmol; Activity [27]: Toxic; Activity [29]: 356 revertants/nmol |
| COc1cccc2c1C(=O)c1c(O)c3c(c(O)c1C2=O)C[C@@](O)(C(=O)CO)C[C@@H]3O[C@H]1C[C@H](N)[C@H](O)[C@H](C)O1 [DOXORUBICIN] |  | 0.7 µM | 13.4 °C | 11 mg/kg | 1.5 µM | 159% | 176% | 174% | 120% | 160% | 130% | 146% | 197% | Activity [35]: 108 revertants/nmol |
